Data published in ChEMBL document CHEMBL1133647, “Discovery of a potent, highly selective, and orally efficacious small-molecule activator of the insulin receptor” (J Med Chem, 2000).
pEC50: −log10 of the molar value. Active and inactive are the calls of the source. Unless noted, the rule behind the calls is not given here.

What was measured:
[1] = biological target: T1, Insulin receptor (Homo sapiens, UniProt P06213); assay: Activation of human insulin receptor tyrosine kinase (IRTK)
Outline: (§1)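 CHO cells stably transfected with human insulin receptor, plated 150 000 cells/well for 24 h, serum-starved 2 h, then exposed to compound 20 min at 37 °C. Lysate IR captured on anti-IR antibody wells (16 h, 4 °C), kinase reaction 40 min at 25 °C, radioactivity on phosphocellulose filters. Activity as % of maximal response to 100 nM insulin.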

[2] = biological target: Insulin-like growth factor 1 receptor (Homo sapiens) (UniProt P08069); assay: Percent insulin like growth factor receptor(IGFIR) activity at 30 uM (NS = less than 5% activation); assay type: functional
Outline: (§2)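 IGFIR counterscreen: cell-based receptor activation assay run like the CHO IR assay (20 min compound exposure, lysate capture, radiometric kinase readout). Compound tested at 30 uM; result as % of control response to 100 nM IGFI.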

[3] = biological target: Platelet-derived growth factor receptor beta (Homo sapiens) (UniProt P09619); assay: Percent platelet derived growth factor receptor (PDGFR) activity at 30 uM (NS = less than 5% activation); assay type: functional
Outline: (§3)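 PDGFR counterscreen: cell-based receptor activation assay run like the CHO IR assay (20 min compound exposure, lysate capture, radiometric kinase readout). Compound tested at 30 uM; result as % of control response to 100 nM PDGF.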

[4] = biological target: Epidermal growth factor receptor (Homo sapiens) (UniProt P00533); assay: Percent epidermal growth factor receptor (EGFR) activity at 30 uM (NS = less than 5% activation); assay type: functional
Outline: (§4)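 EGFR counterscreen: cell-based receptor activation assay run like the CHO IR assay (20 min compound exposure, lysate capture, radiometric kinase readout). Compound tested at 30 uM; result as % of control response to 100 nM EGF.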

[5] = biological target: T1, Insulin receptor; assay: Activation of human insulin receptor tyrosine kinase (NA = inactive up to 100 uM); outline: as §1
[6] = biological target: Insulin-like growth factor 1 receptor (Homo sapiens) (UniProt P08069); assay: Percent insulin like growth factor receptor(IGFIR) activity at 30 uM ( NS = less than 5% activation); assay type: functional; outline: as §2
[7] = biological target: Epidermal growth factor receptor (Homo sapiens) (UniProt P00533); assay: Percent epidermal growth factor receptor (EGFR) activity at 30 uM; assay type: functional; outline: as §4
[8] = biological target: Insulin-like growth factor 1 receptor (Homo sapiens) (UniProt P08069); assay: Percent insulin like growth factor receptor(IGFIR) activity at 30 uM; assay type: functional; outline: as §2
[9] = biological target: Platelet-derived growth factor receptor beta (Homo sapiens) (UniProt P09619); assay: Percent platelet derived growth factor receptor (PDGFR) activity at 30 uM; assay type: functional; outline: as §3
[10] = plasma clearance in preclinical species was measured after Intravenous administration at the given dose (0.05 mg/kg) in rat; assay type: ADME, organism-based; details: read-out: Clp
Outline: (§5)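 Male rats, beagle dogs and rhesus monkeys dosed iv in ethanol/PEG400/water (1:3:6, v/v/v), n = 2. Plasma extracted and drug quantified by LC-MS/MS (LOQ = 8-100 ng/mL) against a dihydroxybenzoquinone internal standard.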

[11] = test system: Canis familiaris; assay: plasma clearance in preclinical species was measured after Intravenous administration at the given dose (0.1 mg/kg) in dog; assay type: ADME, organism-based, Canis lupus familiaris; details: in vivo; outline: as §5
[12] = plasma clearance in preclinical species was measured after Intravenous administration at the given dose (0.01 mg/kg) in monkey; assay type: ADME, organism-based; details: simiiformes, in vivo; outline: as §5
[13] = maximum concentration in plasma in preclinical species was measured after oral administration at the given dose (0.5 mg/kg) in dog; assay type: ADME, organism-based, Canis lupus familiaris; design: dose 0.5 mg/kg, route oral
Outline: (§6)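 Beagle dogs or rhesus monkeys (male) dosed orally at 0.5 mg/kg as a 0.5% methylcellulose suspension with 0.02% sodium lauryl sulfate. Plasma extracted and drug measured by LC-MS/MS (LOQ = 8-100 ng/mL) with an internal standard; bioavailability relative to iv dosing.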

[14] = maximum concentration in plasma in preclinical species was measured after oral administration at the given dose (0.5 mg/kg) in monkey; assay type: ADME, organism-based; design: dose 0.5 mg/kg, route oral; details: simiiformes; outline: as §6
[15] = maximum concentration in plasma in preclinical species was measured after oral administration at the given dose (0.5 mg/kg) in rat; assay type: ADME, organism-based; design: dose 0.5 mg/kg, route oral
Outline: (§7)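 Male rats dosed orally at 0.5 mg/kg in ethanol/PEG400/water (1:3:6, v/v/v). Plasma extracted and drug measured by LC-MS/MS (LOQ = 8-100 ng/mL) with an internal standard; bioavailability relative to iv dosing.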

[16] = area under curve in preclinical species was measured after oral administration at the given dose (0.5 mg/kg) in monkey; assay type: ADME, organism-based; details: simiiformes, in vivo; outline: as §6
[17] = area under curve in preclinical species was measured after Intravenous administration at the given dose (0.01 mg/kg) in monkey; assay type: ADME, organism-based; details: simiiformes, in vivo; outline: as §5
[18] = area under curve in preclinical species was measured after Intravenous administration at the given dose (0.05 mg/kg) in rat; assay type: ADME, organism-based; details: in vivo; outline: as §5
[19] = area under curve in preclinical species was measured after Intravenous administration at the given dose (0.1 mg/kg) in dog; assay type: ADME, organism-based, Canis lupus familiaris; details: in vivo; outline: as §5
[20] = area under curve in preclinical species was measured after oral administration at the given dose (0.5 mg/kg) in dog; assay type: ADME, organism-based, Canis lupus familiaris; details: in vivo; outline: as §6
[21] = bioavailability in preclinical species was measured after oral administration at the given dose (0.5 mg/kg) in dog; assay type: ADME, organism-based, Canis lupus familiaris; details: in vivo; outline: as §6
[22] = bioavailability in preclinical species was measured after oral administration at the given dose (0.5 mg/kg) in monkey; assay type: ADME, organism-based; details: primates, in vivo; outline: as §6
[23] = terminal half life in preclinical species was measured after Intravenous administration at the given dose (0.01 mg/kg) in monkey; assay type: ADME, organism-based; details: simiiformes, in vivo; outline: as §5
[24] = terminal half life in preclinical species was measured after Intravenous administration at the given dose (0.05 mg/kg) in rat; assay type: ADME, organism-based; details: in vivo; outline: as §5
[25] = test system: Canis familiaris; assay: terminal half life in preclinical species was measured after Intravenous administration at the given dose (0.1 mg/kg) in dog; assay type: ADME, organism-based, Canis lupus familiaris; details: in vivo; outline: as §5
[26] = volume of distribution in preclinical species was measured after Intravenous administration at the given dose (0.01 mg/kg) in monkey; assay type: ADME, organism-based; details: simiiformes, in vivo; outline: as §5
[27] = volume of distribution in preclinical species was measured after Intravenous administration at the given dose (0.05 mg/kg) in rat; assay type: ADME, organism-based; details: in vivo, read-out: Vdss; outline: as §5
[28] = test system: Canis familiaris; assay: volume of distribution in preclinical species was measured after Intravenous administration at the given dose (0.1 mg/kg) in dog; assay type: ADME, organism-based, Canis lupus familiaris; details: in vivo; outline: as §5
[29] = Time taken for maximum concentration in preclinical species was measured after oral administration at the given dose (0.5 mg/kg) in dog; assay type: ADME, organism-based, Canis lupus familiaris; details: in vivo; outline: as §6
[30] = Time taken for maximum concentration in preclinical species was measured after oral administration at the given dose (0.5 mg/kg) in monkey; assay type: ADME, organism-based; details: simiiformes, in vivo; outline: as §6
[31] = Time taken for maximum concentration in preclinical species was measured after oral administration at the given dose (0.5 mg/kg) in rat; assay type: ADME, organism-based; details: in vivo; outline: as §7
[32] = test system: Mus musculus; assay: Blood glucose concentration at predosing of 10 mpk; assay type: functional, organism-based
Outline: (§8)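 Male ob/ob mice, 12 weeks old, with ob/+ lean controls, housed 7–9 per cage on chow and water ad libitum. Daily oral gavage of compound or vehicle (0.5% methylcellulose). Food was removed 0–6 h after dosing on days 1 and 2, then fed ad libitum. Blood glucose was taken before dosing and at 24 h after dosing, n = 10/group.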

[33] = species: Mus musculus; assay: Blood glucose level for the age- and sex-matched ob/+ lean mice; assay type: functional, organism-based; outline: as §8
[34] = test system: Mus musculus; assay: Decrease in blood glucose concentration at 24 hr postdosing of 10 mpk; assay type: functional, organism-based; outline: as §8
[35] = test system: Mus musculus; assay: Percent reduction of blood glucose level in a dose-dependent manner at 0.1 mpk administered once daily for 8-14 days by gavage to ad libitum fed animals; assay type: functional
[36] = test system: Mus musculus; assay: Percent reduction of blood glucose level in a dose-dependent manner at 1 mpk administered once daily for 8-14 days by gavage to ad libitum fed animals; assay type: functional
[37] = test system: Mus musculus; assay: Percent reduction of blood glucose level in a dose-dependent manner at 10 mpk administered once daily for 8-14 days by gavage to ad libitum fed animals; assay type: functional
[38] = bioavailability in preclinical species was measured after oral administration at the given dose (0.5 mg/kg) in rat; assay type: ADME, organism-based; details: in vivo; outline: as §7

T1 sequence (P06213 28-758 limits assumed): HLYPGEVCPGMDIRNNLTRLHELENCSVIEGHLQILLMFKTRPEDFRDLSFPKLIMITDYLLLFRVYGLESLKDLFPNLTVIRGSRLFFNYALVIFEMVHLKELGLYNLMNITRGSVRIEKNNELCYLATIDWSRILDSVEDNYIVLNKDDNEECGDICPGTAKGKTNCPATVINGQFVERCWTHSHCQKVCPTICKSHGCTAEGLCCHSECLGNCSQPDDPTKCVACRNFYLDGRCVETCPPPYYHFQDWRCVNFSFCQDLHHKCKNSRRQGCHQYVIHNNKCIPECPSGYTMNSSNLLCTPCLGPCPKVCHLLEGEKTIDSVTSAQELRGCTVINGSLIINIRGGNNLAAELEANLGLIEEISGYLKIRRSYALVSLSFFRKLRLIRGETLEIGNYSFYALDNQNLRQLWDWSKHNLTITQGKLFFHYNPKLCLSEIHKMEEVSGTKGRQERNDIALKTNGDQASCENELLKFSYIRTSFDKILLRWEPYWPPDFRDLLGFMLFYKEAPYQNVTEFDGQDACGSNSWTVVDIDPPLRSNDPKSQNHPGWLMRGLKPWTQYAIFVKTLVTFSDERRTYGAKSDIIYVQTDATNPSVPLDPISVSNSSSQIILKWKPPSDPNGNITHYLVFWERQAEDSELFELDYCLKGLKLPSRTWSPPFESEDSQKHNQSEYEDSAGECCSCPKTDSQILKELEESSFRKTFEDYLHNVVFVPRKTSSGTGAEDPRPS
T1 sequence (P06213 763-1382 limits assumed): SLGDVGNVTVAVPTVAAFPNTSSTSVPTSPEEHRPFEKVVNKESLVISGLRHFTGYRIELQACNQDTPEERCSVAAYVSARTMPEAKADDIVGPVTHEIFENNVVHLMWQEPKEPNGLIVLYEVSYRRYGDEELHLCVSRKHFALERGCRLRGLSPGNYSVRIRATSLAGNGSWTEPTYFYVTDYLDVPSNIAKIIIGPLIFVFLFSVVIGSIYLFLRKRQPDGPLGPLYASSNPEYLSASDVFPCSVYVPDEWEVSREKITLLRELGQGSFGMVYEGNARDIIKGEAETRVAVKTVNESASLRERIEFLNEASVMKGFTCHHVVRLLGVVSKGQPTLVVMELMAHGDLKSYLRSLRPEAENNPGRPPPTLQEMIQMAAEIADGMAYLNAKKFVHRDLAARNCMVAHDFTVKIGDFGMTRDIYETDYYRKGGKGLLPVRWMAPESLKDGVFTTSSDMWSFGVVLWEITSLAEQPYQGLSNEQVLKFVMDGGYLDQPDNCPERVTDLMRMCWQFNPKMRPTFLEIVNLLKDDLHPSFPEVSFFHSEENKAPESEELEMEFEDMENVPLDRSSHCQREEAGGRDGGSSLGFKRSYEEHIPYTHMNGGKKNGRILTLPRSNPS
Platelet-derived growth factor receptor beta (Homo sapiens), sequence (P09619 whole entry): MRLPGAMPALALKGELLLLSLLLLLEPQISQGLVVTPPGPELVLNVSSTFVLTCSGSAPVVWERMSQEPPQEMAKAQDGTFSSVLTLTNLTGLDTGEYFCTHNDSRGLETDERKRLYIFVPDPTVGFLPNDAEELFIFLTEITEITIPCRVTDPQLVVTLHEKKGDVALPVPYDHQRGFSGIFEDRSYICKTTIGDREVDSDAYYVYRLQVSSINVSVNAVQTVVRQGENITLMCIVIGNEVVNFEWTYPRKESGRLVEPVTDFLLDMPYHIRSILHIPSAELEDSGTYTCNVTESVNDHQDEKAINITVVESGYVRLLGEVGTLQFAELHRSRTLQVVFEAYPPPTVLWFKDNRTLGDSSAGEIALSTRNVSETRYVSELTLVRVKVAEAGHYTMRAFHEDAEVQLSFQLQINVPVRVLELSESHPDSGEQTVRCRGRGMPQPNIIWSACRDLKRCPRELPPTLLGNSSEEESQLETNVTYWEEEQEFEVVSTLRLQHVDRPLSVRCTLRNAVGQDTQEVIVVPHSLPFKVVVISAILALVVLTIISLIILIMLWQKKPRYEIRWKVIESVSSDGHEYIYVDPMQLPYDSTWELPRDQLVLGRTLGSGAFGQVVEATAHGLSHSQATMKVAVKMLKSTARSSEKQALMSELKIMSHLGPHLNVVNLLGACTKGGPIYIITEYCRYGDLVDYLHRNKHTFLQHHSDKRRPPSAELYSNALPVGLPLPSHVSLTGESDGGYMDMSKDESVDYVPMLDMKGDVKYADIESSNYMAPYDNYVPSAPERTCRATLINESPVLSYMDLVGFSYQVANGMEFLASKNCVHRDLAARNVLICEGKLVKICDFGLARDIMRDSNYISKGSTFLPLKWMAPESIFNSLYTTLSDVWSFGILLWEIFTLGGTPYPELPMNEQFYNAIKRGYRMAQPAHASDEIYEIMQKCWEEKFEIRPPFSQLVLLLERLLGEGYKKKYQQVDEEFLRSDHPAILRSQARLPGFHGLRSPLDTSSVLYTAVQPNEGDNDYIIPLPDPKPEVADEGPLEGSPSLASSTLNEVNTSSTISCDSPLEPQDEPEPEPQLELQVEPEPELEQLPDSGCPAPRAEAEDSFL
Epidermal growth factor receptor (Homo sapiens), sequence (P00533 whole entry): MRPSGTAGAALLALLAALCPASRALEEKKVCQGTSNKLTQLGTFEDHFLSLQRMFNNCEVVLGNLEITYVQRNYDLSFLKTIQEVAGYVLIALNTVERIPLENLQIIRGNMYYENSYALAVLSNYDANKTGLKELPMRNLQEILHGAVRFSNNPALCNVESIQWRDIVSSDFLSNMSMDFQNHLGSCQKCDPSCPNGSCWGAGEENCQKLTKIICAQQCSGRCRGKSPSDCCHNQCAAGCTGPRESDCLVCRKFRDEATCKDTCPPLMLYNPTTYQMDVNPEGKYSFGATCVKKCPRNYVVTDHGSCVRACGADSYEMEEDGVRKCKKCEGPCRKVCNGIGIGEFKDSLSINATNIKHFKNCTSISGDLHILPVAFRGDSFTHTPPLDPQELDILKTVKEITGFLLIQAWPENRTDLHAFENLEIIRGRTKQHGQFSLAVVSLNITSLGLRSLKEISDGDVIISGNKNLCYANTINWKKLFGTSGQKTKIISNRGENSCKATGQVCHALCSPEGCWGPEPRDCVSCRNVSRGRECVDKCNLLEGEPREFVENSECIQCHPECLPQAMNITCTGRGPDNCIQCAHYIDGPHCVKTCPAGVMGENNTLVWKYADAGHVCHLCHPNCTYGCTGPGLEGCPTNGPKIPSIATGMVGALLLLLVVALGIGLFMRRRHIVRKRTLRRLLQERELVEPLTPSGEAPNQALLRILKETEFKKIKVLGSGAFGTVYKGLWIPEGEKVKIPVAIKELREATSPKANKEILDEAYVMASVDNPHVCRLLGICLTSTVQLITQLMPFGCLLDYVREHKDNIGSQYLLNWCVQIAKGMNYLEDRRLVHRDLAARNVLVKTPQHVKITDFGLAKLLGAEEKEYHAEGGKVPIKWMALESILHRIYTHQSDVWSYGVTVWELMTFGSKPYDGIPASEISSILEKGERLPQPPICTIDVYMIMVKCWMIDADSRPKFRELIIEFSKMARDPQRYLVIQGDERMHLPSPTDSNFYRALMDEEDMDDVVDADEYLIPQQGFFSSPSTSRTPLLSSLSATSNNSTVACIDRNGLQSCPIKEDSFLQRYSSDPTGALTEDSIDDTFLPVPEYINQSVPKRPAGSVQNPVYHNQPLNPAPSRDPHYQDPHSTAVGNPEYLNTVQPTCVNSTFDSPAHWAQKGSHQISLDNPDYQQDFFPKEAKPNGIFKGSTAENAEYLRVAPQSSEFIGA
Insulin-like growth factor 1 receptor (Homo sapiens), sequence (P08069 31-736 limits assumed): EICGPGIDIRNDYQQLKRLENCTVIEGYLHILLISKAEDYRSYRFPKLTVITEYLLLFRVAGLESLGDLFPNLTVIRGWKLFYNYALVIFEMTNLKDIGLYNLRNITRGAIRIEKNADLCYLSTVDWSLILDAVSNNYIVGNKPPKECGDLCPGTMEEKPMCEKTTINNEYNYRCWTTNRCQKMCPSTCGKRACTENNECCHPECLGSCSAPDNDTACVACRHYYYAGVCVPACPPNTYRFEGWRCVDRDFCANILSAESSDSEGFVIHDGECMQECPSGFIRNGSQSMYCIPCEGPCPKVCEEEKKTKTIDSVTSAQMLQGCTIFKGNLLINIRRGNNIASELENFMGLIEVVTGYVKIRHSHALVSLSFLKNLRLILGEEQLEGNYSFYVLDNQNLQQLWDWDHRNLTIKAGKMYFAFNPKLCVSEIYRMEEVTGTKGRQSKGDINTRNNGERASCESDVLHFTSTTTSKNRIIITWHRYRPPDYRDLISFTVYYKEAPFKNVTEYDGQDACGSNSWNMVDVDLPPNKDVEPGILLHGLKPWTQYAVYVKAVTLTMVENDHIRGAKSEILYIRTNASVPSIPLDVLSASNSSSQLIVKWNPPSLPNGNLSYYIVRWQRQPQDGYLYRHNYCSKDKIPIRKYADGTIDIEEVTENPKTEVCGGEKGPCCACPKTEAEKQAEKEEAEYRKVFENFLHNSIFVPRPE
Insulin-like growth factor 1 receptor (Homo sapiens), sequence (P08069 741-1367 limits assumed): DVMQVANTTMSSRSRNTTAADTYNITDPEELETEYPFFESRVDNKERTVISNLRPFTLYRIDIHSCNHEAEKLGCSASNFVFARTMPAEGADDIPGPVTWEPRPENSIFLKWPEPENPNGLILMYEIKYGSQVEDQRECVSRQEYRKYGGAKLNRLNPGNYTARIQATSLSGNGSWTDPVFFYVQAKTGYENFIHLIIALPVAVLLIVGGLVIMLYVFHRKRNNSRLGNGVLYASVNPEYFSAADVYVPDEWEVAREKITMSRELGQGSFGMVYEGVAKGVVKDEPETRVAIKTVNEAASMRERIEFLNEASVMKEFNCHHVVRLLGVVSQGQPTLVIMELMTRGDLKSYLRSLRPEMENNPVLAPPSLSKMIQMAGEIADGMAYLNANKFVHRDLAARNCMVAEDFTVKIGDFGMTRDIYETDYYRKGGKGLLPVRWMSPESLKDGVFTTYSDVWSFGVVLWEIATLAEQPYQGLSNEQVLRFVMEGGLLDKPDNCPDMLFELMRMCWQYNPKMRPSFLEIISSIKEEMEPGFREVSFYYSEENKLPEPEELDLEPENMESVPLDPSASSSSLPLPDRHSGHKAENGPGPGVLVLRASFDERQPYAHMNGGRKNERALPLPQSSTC

## O=C1C(O)=C(c2cccc3ccccc23)C(=O)C(O)=C1c1ccccc1
[1]
  pEC50: 5.22
[2]
  Activation: inactive
[3]
  Activation: inactive

## COc1ccc(C2=C(O)C(O)=C(c3ccccc3)C(=O)C2=O)cc1
[4]
  Activation: inactive
[5]
  EC50: Not Active
[6]
  Activation: inactive
[3]
  Activation: inactive

## O=C1C(O)=C(c2csc3ccccc23)C(=O)C(O)=C1c1ccccc1
[4]
  Activation: inactive
[1]
  pEC50: 6.00
[2]
  Activation: inactive
[3]
  Activation: inactive

## C=CC(C)(C)c1[nH]c2ccccc2c1C1=C(O)C(O)=C(c2c[nH]c3c(CC=C(C)C)cccc23)C(=O)C1=O
[7]
  Activation: 15%
[1]
  pEC50: 5.30
[8]
  Activation: 38%
[9]
  Activation: 6%

## O=C1C(O)=C(c2coc3ccccc23)C(=O)C(O)=C1c1ccccc1
[4]
  Activation: inactive
[1]
  pEC50: 5.82
[2]
  Activation: inactive
[3]
  Activation: inactive

## Cc1cccc2c(C3=C(O)C(O)=C(c4c[nH]c5ccccc45)C(=O)C3=O)c[nH]c12
[7]
  Activation: 25%
[1]
  pEC50: 5.15
[8]
  Activation: 32%

## O=C1C(O)=C(c2ccc3ccccc3c2)C(=O)C(O)=C1c1ccccc1
[1]
  pEC50: 4.52
[2]
  Activation: inactive
[3]
  Activation: inactive

## Cn1cc(C2=C(O)C(O)=C(c3ccccc3)C(=O)C2=O)c2ccccc21
[10]
  clearance: 2.28 mL/h/kg
[11]
  Clp: 1.14 mL/h/kg
[12]
  Clp: 1.2 mL/h/kg
[13]
  Cmax: 5270 ng/mL
[14]
  Cmax: 7590 ng/mL
[15]
  Cmax: 4880 ng/mL
[16]
  AUC: 278000 ng·h/mL
[17]
  AUC: 8370 ng·h/mL
[18]
  AUC: 21800 ng·h/mL
[19]
  AUC: 89800 ng·h/mL
[20]
  AUC: 266000 ng·h/mL
[21]
  bioavailability: 59.2%
[22]
  bioavailability: 66.5%
[23]
  T1/2: 66 h
[24]
  half-life: 32 h
[25]
  T1/2: 93.5 h
[26]
  Vdss: 0.31 L/kg
[27]
  Vd: 0.1 L/kg
[28]
  Vdss: 0.56 L/kg
[29]
  Tmax: 2.5 h
[30]
  Tmax: 8 h
[31]
  Tmax: 10 h
[4]
  Activation: inactive
[1]
  pEC50: 6.52
[2]
  Activation: inactive
[3]
  Activation: inactive
[32]
  Concentration: 233 mg/dL
[33]
  Concentration: 143 mg/dL
[34]
  Concentration: 150 mg/dL
[35]
  Reduction: 29%
[36]
  Reduction: 47%
[37]
  Reduction: 84%
[38]
  bioavailability: 79.3%

## O=C1C(O)=C(c2c[nH]c3ccccc23)C(=O)C(O)=C1c1ccccc1
[7]
  Activation: 20%
[1]
  pEC50: 6.52
[8]
  Activation: 41%
[3]
  Activation: inactive
